Results gathered from unrelated publications.
Each line is one published result; the experiments were not run side by side.
Target: Insulin receptor-related protein (INSRR, Homo sapiens, UniProt P14616)

COc1cc(-c2cn(C3CCc4c(F)cccc4N(CC(F)(F)F)C3=O)nn2)ccc1-n1cnc(C)c1 (stereo not shown)
remaining binding (cell-free assay; competition with immobilised ligand; 1 µM): 100%

CC(C)(C)c1nc(-c2cccc(NS(=O)(=O)c3c(F)cccc3F)c2F)c(-c2ccnc(N)n2)s1
remaining activity (enzyme activity; inhibitor; radiometric; 1 µM): 103%

Nc1ncnc2occ(-c3ccc(NC(=O)Nc4cc(C(F)(F)F)ccc4F)cc3)c12
remaining signal (cell-free assay; 20 µM): 0.85%

O=C1Nc2ccc(Cl)cc2C1=Cc1cc(Cl)c(O)c(Cl)c1
remaining signal (cell-free assay; 0.5 µM): 100%

Nc1nc(Nc2ccccc2)sc1C(=O)c1c(F)cccc1F
remaining activity (enzyme activity; inhibitor; 10 µM): 24%

Cn1c(=O)n(-c2ccc(C(C)(C)C#N)cc2)c2c3cc(-c4cnc5ccccc5c4)ccc3ncc21
remaining activity (enzyme activity; inhibitor; 10 µM): 80%

Cc1ccc(Nc2nccc(N(C)c3ccc4c(C)n(C)nc4c3)n2)cc1S(N)(=O)=O
inhibition (enzyme activity; inhibitor; 10 µM): 41%

COc1cc(/C=C/C(=O)CC(=O)/C=C/c2ccc(O)c(OC)c2)ccc1O
activity vs control (enzyme activity; inhibitor; 1 µM): 84%

CC(C)CC(=O)N1CCc2nc(-c3ccc(Br)cc3)nc(N(C)Cc3ccccc3)c2C1
remaining binding (cell-free assay; competition with immobilised ligand; 0.1 µM): 100%

FC(F)c1nc2ccccc2n1-c1nc(N2CCOCC2)nc(N2CCOCC2)n1
remaining activity (enzyme activity; inhibitor; 10 µM): 88%

COc1cc2ncnc(Nc3ccc(Oc4ccccc4)c(C)c3C)c2cc1OC
inhibition (enzyme activity; inhibitor; 1 µM): 2%

CC1=C(C#N)C(c2ccc3c(c2)c(NC(=O)c2ccccc2C)nn3C)C(C#N)=C(C)N1
remaining binding (cell-free assay; competition with immobilised ligand; 1 µM): 100%

CNC(=O)c1cc(Oc2ccc(NC(=O)Nc3ccc(Cl)c(C(F)(F)F)c3)cc2)ccn1
inhibition (enzyme activity; inhibitor; 0.3 µM): -25%

CC(=O)c1c(NS(C)(=O)=O)c2cc(-c3ccc(Cl)cc3)c(-c3ccc(Cl)cc3Cl)nc2n(C)c1=O
remaining binding (cell-free assay; competition with immobilised ligand; 1 µM): 93%

COc1cc(Nc2cnc(C#N)c(O[C@H](C)CN(C)C)n2)ncc1-c1cnn(C)c1
remaining activity (enzyme activity; inhibitor; radiometric; 1 µM): 103%

CN1CC(Oc2cnc(C#N)cc2-c2ccn3nc(NC(=O)C4CC4)cc3c2)C1
inhibition (enzyme activity; inhibitor; 1 µM): -4%

CC(=O)N1CCC(c2ccc(C(=O)NC(=N)N)cc2C(F)(F)F)CC1
remaining binding (cell-free assay; competition with immobilised ligand; 1 µM): 100%

Cc1cc(NC(=O)c2cccc3cc(-c4cccc5[nH]nc(N)c45)ccc23)ccc1F
activity vs control (enzyme activity; inhibitor; 0.1 µM): 106%

Cc1sc(C(=O)NC2COC2)cc1-n1cc(NC(=O)Nc2c(F)cccc2Cl)cn1
remaining activity (enzyme activity; inhibitor; 10 µM): 71.9%

CN([C@@H]1CCc2c(CC(=O)O)c3cc(S(C)(=O)=O)ccc3n2C1)S(=O)(=O)c1ccc(F)cc1
remaining binding (cell-free assay; competition with immobilised ligand; 1 µM): 100%

O=C1NC(=O)c2cc(Nc3ccc(F)cc3)c(Nc3ccc(F)cc3)cc21
remaining signal (cell-free assay; 0.5 µM): 111%

CCCOc1ccc(OC)c(F)c1C(=O)c1ccc(C(=O)N[C@@H]2CNC[C@H]2NC(=O)c2ccc3[nH]ncc3c2)cc1
remaining activity (enzyme activity; inhibitor; 10 µM): 87%

COc1cc(Cl)c(C(=O)N[C@@H](CN[C@H]2CC[C@@H](N)CC2)Cc2ccc(C#N)cc2)cc1-c1ccc(CN[C@H](C)c2ccc(C)cc2)o1
remaining activity (enzyme activity; inhibitor; 1 µM): 98%

Cc1nc(Cc2cccc(C(F)(F)F)c2)sc1-c1ccc(C(N)=O)nc1
remaining binding (cell-free assay; competition with immobilised ligand; 1 µM): 100%

COc1cc2nccc(Oc3ccc(NC(=O)c4c5n(n(-c6ccc(F)cc6)c4=O)CCCC5)cc3)c2cc1OC
inhibition (enzyme activity; inhibitor; 0.1 µM): 5%

CCN(CC)CCNC(=O)c1c(C)[nH]c(/C=C2\C(=O)Nc3ccc(F)cc32)c1C
inhibition (enzyme activity; inhibitor; 10 µM): 78%

O=C(NC[C@@H]1[C@H]2CN(C(=O)OCc3cc(C(F)(F)F)cc(C(F)(F)F)c3)C[C@@H]12)c1ccc2[nH]nnc2c1
remaining binding (cell-free assay; competition with immobilised ligand; 1 µM): 83%

Cc1ccc(C(=O)NCc2ccsc2)cc1C#Cc1cn(C(C)C)c2ncnc(N)c12
activity vs control (enzyme activity; inhibitor; 1 µM): 105%
